Compound activity (PubChem)
ATG4B inhibitor = ATG4B (human) cysteine protease inhibition; ATG4B cleavage of LC3-PLA2, NBD-HPC fluorescence, 1 h; 0.51% of 340,000 active; AID 504462; inhibition, % at 8.33 µM; in the data active = inhibition above about 40%
A1 inh = inhibitors of the anti-apoptotic protein A1, read as caspase activation; caspase activation, % (test concentration not listed); MEF A1-2A-BIM cells, Caspase-Glo 3/7 luminescence, 3 h; percent of clofoctol response, vehicle zero; 0.066% of 330,000 active;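 active = over half of replicate activation scores above 10%, or exactly half above 10 with the replicate mean above 10; inconclusive = replicate mean below 10 yet half the replicates above 10; inactive = over half of replicates below 10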
HDAC3 inh = blocks human histone deacetylase 3; inhibition, % at 8.3 µM; recombinant HDAC3, fluorogenic peptide/trypsin coupled, fluorescence; AID 2718; 0.15% of 320,000 active; in the data active = inhibition above about 26%, passing the limit was not always enough; inconclusive = no clear call, values can overlap the other calls
LANA-H2B inh = blocks KSHV LANA binding to histone H2A/H2B; Q9QR71; cell-free LANA-H2A/H2B peptide, fluorescence polarization; inhibition, % (no concentration beside the values); 0.6% of 320,000 active; in the data active = inhibition mostly above about 10%, no sharp cut-off; inactive = mostly below about 6.7%
Target sequence (Q9QR71 whole entry, looked up): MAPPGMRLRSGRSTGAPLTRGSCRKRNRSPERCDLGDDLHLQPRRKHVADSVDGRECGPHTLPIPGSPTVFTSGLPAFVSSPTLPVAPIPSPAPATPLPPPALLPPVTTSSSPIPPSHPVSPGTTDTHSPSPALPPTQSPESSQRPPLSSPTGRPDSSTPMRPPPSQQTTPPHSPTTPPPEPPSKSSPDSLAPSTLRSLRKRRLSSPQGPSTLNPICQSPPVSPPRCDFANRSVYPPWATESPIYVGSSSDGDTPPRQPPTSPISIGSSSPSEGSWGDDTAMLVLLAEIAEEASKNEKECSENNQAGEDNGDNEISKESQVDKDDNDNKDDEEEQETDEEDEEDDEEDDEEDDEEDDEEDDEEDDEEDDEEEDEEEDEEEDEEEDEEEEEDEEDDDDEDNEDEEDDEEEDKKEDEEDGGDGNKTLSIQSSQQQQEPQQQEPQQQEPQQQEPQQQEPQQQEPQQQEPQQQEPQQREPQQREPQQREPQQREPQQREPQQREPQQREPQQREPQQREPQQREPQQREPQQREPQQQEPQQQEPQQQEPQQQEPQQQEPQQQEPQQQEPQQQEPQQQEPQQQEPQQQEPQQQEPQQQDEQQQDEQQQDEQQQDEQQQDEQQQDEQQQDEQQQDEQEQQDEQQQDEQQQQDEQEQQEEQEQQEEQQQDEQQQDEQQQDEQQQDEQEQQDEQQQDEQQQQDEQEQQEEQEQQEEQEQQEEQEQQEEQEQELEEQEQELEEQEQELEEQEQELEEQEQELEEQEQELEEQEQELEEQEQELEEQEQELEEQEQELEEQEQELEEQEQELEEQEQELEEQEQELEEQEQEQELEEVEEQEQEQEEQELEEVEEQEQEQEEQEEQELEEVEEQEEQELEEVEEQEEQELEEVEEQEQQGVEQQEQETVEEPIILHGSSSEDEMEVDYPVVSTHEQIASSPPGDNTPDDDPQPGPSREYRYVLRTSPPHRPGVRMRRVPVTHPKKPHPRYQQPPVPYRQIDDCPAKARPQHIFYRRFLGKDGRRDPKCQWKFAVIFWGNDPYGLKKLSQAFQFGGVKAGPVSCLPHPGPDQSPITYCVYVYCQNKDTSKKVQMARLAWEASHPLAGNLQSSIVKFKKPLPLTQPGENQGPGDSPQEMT
AI-2 QS modul = modulators of Vibrio harveyi AI-2 quorum sensing system | 0.4% of 300,000 active | activity change, % at 7.5 µM | Vibrio harveyi JMH597 AI-2 luminescence/OD600 ratio, 9 h; stronger effect = lower value; strain lacks LuxN and CqsS sensors; 0 = neutral-control median; in the data active = activity change below about -75%, passing the limit was not always enough; inconclusive = no clear call, values can overlap the other calls;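 also: luminescence divided by OD600 gain over 9 h not by final OD600 alone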
HKDC1 inhibitor = inhibitors of human hexokinase HKDC1; Q2TB90; recombinant HKDC1, G6PDH/diaphorase resazurin coupled fluorescence; inhibition, % at 20 µM; 0.16% of 340,000 active;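 active = inhibition above about 35% when tested at 20 µM, limit read from the data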
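System: Recombinant HKDC1 hexokinase | Amount: HKDC1 at 5 µg/mL | Reagent: Glucose with 1 mM ATP | Doses: Single 20 µM dose | Incubation: Reaction time 90 min, room temperature, protected from light | Signal: Coupled resazurin fluorescence, excitation 525 nm, emission 613 nm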
A number is an active result; . = inactive; ? = inconclusive; / = not tested or not shown; + = active, no number; ! = not active in a repeat. Only some compounds are listed: those with a hit (about 1.8% of all), similar ones and a draw of the others.

SMILES	ATG4B inhibitor	A1 inh	HDAC3 inh	LANA-H2B inh	AI-2 QS modul	HKDC1 inhibitor
Cc1cc(C(=O)N/N=C/c2cc(Br)cc(Br)c2OC(=O)c2ccccc2)n[nH]1	/	.	.	.	.	/
Cc1ccc(/C(CSc2nccn2-c2ncc(C(F)(F)F)cc2Cl)=N\O)cc1	.	.	.	.	.	.
COc1ccc(S(=O)(=O)n2nc(OC(C)=O)cc2N)cc1	.	.	.	.	.	.
COc1ccc(NC(=O)COC(=O)CCc2ccc(S(=O)(=O)N3CCOCC3)cc2)cc1Cl	.	.	.	.	/	.
CCOC(=O)C1CCCN(c2c(NCCCN(CC)c3ccccc3)c(=O)c2=O)C1 (stereo not given)	.	.	.	17.5	.	.
Cc1ccc(/C=C2/SC(=S)N(CCC(=O)N3CCN(C)CC3)C2=O)cc1	.	.	.	.	.	.
Cc1ccc2c(CC(=O)NNC(=O)c3ccncc3)coc2c1	.	.	.	.	.	.
Cc1ccc(-n2c(CNC(=O)c3cccs3)nnc2SCC(=O)NO)cc1	.	.	53	.	.	.
CC(C)c1ccc(NS(=O)(=O)c2ccc3c(c2)oc(=O)n3C)cc1	.	.	.	.	-94.3	.
COC(=O)c1sc(S(=O)(=O)N2CC(C)OC(C)C2)c(C(=O)OC)c1C (stereo not given)	.	/	/	/	/	.
O=C(/C=C/c1cccc([N+](=O)[O-])c1)NCc1ccc2c(c1)OCO2	.	.	.	.	.	.
CC(=O)/C=C/n1c(=S)oc2ccccc21	.	.	.	.	-96	.
COc1cc(C(=O)O/N=C2/C=C(C)C(=O)C=C2C)cc(OC)c1OC	.	.	35	.	.	.
CCOc1ccc(CCn2c(-c3ccco3)nc3ccccc3c2=O)cc1OCC	.	.	.	11	.	.
O=C(C1CCN(S(=O)(=O)c2cccc3cccnc23)CC1)N1CCN(c2ccccc2)CC1	.	.	.	.	/	.
COc1cc(C(=O)NCCCn2ccnc2)cc(OC)c1OC	.	.	.	11	.	.
CC(=O)Nc1ccccc1C(=O)C(=O)Nc1ccccc1	.	.	.	4.6	.	.
CNC[C@H]1Oc2ccc(NC(=O)Cc3cn(C)c4ccccc34)cc2CC(=O)N([C@@H](C)CO)C[C@H]1C	.	.	.	16	/	.
COc1ccc(-c2cn(Cc3ccc(C(=O)c4ccccc4)cc3)nn2)cc1	.	.	?	.	.	.
Cc1ccc(C)c(OCCC(=O)NCCc2ccc(S(N)(=O)=O)cc2)c1	.	.	.	29	.	.
Cc1cccc(C(C(N)=O)c2ncc(C(F)(F)F)cc2Cl)c1 (stereo not given)	.	.	.	.	.	.
Cc1cccc(Oc2coc3cc(OC(=O)c4cncc(Br)c4)ccc3c2=O)c1	.	.	.	3.5	.	.
CCCCc1ccc(NC(=O)CN(C)CC(=O)Nc2ccccc2Cl)cc1	.	18	.	.	.	.
COc1ccc(S(=O)(=O)N2CCCCC2)cc1NC(=O)c1cccc(S(=O)(=O)N2CCOCC2)c1	.	/	/	/	/	.
O=C(N/N=C/c1cc(Br)cs1)c1c[nH]c2ccccc12	.	.	.	.	.	.
SMILES	ATG4B inhibitor	A1 inh	HDAC3 inh	LANA-H2B inh	AI-2 QS modul	HKDC1 inhibitor
CCNC(=S)Nc1ccc2c(c1)oc1ccccc12	.	.	.	.	.	.
COc1ccccc1C(CNC(=O)c1ccc(S(=O)(=O)N2CCCCC2)cc1)N(C)C (stereo not given)	.	.	.	+	/	.
Cc1ccc(C(c2cc(Cl)c3cccnc3c2O)N2CCN(C)CC2)cc1 (stereo not given)	.	.	.	.	-169	.
Cc1cc(N2CC(C)OC(C)C2)nc(C(C)C)n1 (stereo not given)	.	.	.	+	.	.
CCOCCCNC(=S)N(CCN(C)C)Cc1cc2cc3c(cc2[nH]c1=O)OCCO3	.	.	35	.	.	.
CCC(C(=O)NC1CC(C)(C)NC(C)(C)C1)c1ccccc1 (stereo not given)	.	.	.	14	.	.
O=C(Nc1ccccc1)c1ccccc1NS(=O)(=O)c1ccc(Cl)s1	.	.	.	.	.	.
O=S(=O)(Nc1ccccc1Cl)c1ccc(F)cc1	.	.	.	.	.	.
O=C(NCc1cccs1)c1cnc2ccccn2c1=O	.	.	.	9.8	.	.
O=C(c1cccs1)n1nc(-c2ccco2)nc1SCc1ccccc1	.	.	65	.	.	.
CN(CCc1ccccc1)C(=O)c1ccc(NC(=O)Cc2ccc(NC(=O)C3CCN(C(=O)C4CCC4)CC3)cc2)cc1	.	/	/	/	/	.
CCN(CC)c1ccc(S(=O)(=O)N2CCOCC2)cc1NC(=O)C1CC1	.	/	/	/	/	.
O=C(COC(=O)c1n[nH]c2ccccc12)Nc1cccc(S(=O)(=O)N2CCOCC2)c1	.	/	/	/	.	.
Cc1ccc(S(=O)(=O)N2CCOCC2)cc1NC(=O)CSc1nc2ccccc2c(=O)n1Cc1ccccc1	.	.	.	.	.	.
CCOC(=O)Cc1csc(/N=C/c2c(O)n(-c3ccc(C)c(C)c3)c(=O)c3ccccc23)n1	.	22	.	.	.	.
O=C(Nc1ccc(C(=O)c2ccc(C(=O)O)c(C(=O)O)c2)cc1)c1ccccc1	.	.	.	.	.	.
CC[C@@]1(c2cccc(C)c2)C(=O)N(C(=O)OC)N1C(=O)OC	.	.	.	.	.	.
COc1ccc2oc(C(=O)N3CCN(C(=O)c4ccco4)CC3)c(C)c2c1	.	.	.	20	.	.
O=[N+]([O-])c1cccnc1Oc1ccc(F)cc1F	.	.	.	.	.	.
Cc1cccc(NC(=O)CN2C(=O)N/C(=C/c3ccc(C)o3)C2=O)c1	.	.	.	/	.	.
COc1cc2c(cc1OC)C(C)N(C(=O)c1cc3c(=O)oc4ccc(C)cc4c3s1)CC2 (stereo not given)	.	.	.	.	.	.
CC(CNC(=O)CCS(=O)(=O)c1ccc2c(c1)NC(=O)CO2)c1ccccc1 (stereo not given)	.	.	.	.	.	.
O=C(CSc1nnnn1-c1ccc(O)cc1)c1cc2ccccc2o1	.	.	?	.	-77	.
Cc1ccc(NC(=S)NC(NC(=O)c2ccccc2C)C(Cl)(Cl)Cl)c(C)c1 (stereo not given)	.	.	.	.	.	.
C/C(=N/NC(=O)c1ccccc1)C1=C(O)CC(C)(C)CC1=O	.	.	71	.	.	.
SMILES	ATG4B inhibitor	A1 inh	HDAC3 inh	LANA-H2B inh	AI-2 QS modul	HKDC1 inhibitor
Cc1ccc(Cc2nc(-c3ccccn3)no2)cc1	.	.	.	.	-84.5	.
CC1(C)CC(=O)C2=C(C1)NC(Nc1nc3ccccc3o1)=NC21CCCC1	.	.	.	.	.	.
CC1CC(C)CN(c2nc3c(c(=O)n(C)c(=O)n3C)n2CCSc2ncccn2)C1 (stereo not given)	.	.	.	21.9	.	.
CCOc1nc(Nc2ccccc2F)nc(OCC)n1	.	.	.	.	.	.
CCCC(C)c1nnc(NC(=O)CS(=O)(=O)Cc2ccccc2)s1 (stereo not given)	.	.	.	30.4	.	.
Cc1c(C)c(C)c(C(=O)c2ccc(NC(=O)c3ccccc3C(=O)O)cc2)c(C)c1C	94	.	.	.	.	.
